Laboratory results from ChEMBL document CHEMBL1146956, “Factor VIIa inhibitors: a prodrug strategy to improve oral bioavailability” (Bioorg Med Chem Lett, 2006).
Values after ≈ are worked out from the molar mass of the structure shown.

Tests used:
[1] = Oral absorption in Sprague-Dawley rats; type: ADME, organism-based; settings: rat, in vivo
In short: (§1)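 Plasma was acetonitrile-precipitated and analysed by LC/MS/MS for prodrug and parent, then AUC was computed. From dose-normalized AUCs, Abs = AUC_PO,PV/AUC_IV,JV and F = AUC_PO,JV/AUC_IV,JV.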

[2] = Oral bioavailability in Sprague-Dawley rats; type: ADME, organism-based; settings: rat, in vivo; in short: as §1
[3] = Solubility in phosphate buffer at pH 7.4; type: physicochemical
In short: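 Kinetic solubility was measured in phosphate buffer pH 7.4 with 5% DMSO, prepared from a 10 mM DMSO stock. Samples were vortexed, then centrifuged at 4300 RPM for 10 min to remove insoluble material. The supernatant was quantified by HPLC/UV against a calibration standard.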

[4] = Stability in rat plasma at 10 uM after 2 hrs; type: ADME, cell-free; settings: read-out: Stability
In short: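 Frozen pooled human or rat plasma (sodium heparin) was incubated with compound at 37 °C for 2 h. Prodrug disappearance was followed by LC/MS/MS. Percent remaining is the prodrug peak area at 2 h divided by the area at time 0.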

[5] = Stability in human liver microsome at 2 uM after 1 hr; type: ADME; settings: liver microsomes, read-out: Stability
In short: (§2)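 Compound was incubated at 37 °C for 1 h with cryopreserved pooled male human or rat liver microsomes. Loss of prodrug was tracked by LC/MS/MS. Percent remaining at 1 h was taken as the end-point peak area over the time-0 peak area.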

[6] = Stability in rat liver microsome at 2 uM after 1 hr; type: ADME; settings: liver microsomes, read-out: Stability; in short: as §2
[7] = organism: Homo sapiens; assay: Stability in human plasma at 10 uM after 2 hrs

| SMILES | Fa [1] [%] | bioavailability [2] [%] | solubility [3] [µM] | remaining at 2 h, 10 µM [4] [%] | remaining at 1 h, 2 µM [5] [%] | remaining at 1 h, 2 µM [6] [%] | remaining at 2 h, 10 µM [7] [%] |
| --- | --- | --- | --- | --- | --- | --- | --- |
| Oc1ccccc1-c1cccc(-c2nc3ccccc3[nH]2)c1O | 100 | 16 | – | – | – | – | – |
| N/C(=N/C(=O)OCC(Cl)(Cl)Cl)c1ccc2[nH]c(-c3cccc(-c4ccccc4O)c3O)cc2c1 | 21 | 14 | < 10 | 89 | 87 | 9 | 100 |
| CC(C)OC(=O)NC(=N)c1ccc2[nH]c(-c3cccc(-c4ccccc4O)c3O)cc2c1 | 53 | 23 | < 10 | 100 | – | 49 | 100 |
| C=CCO/N=C(/N)c1ccc2[nH]c(-c3cccc(-c4ccccc4O)c3O)cc2c1 | 100 | 100 | 24 (≈ 9.59 µg/mL) | 94 | 55 | 42 | 100 |
| CC(C)ONC(=N)c1ccc2[nH]c(-c3cccc(-c4ccccc4O)c3O)cc2c1 | 54 | 10 | 25 (≈ 10 µg/mL) | 100 | 63 | 69 | 100 |
| N=C(N)c1ccc2nc(-c3cccc(-c4cc(F)ccc4O)c3O)[nH]c2c1 | < 1 | < 1 | – | – | – | – | – |
| CC(=O)OC(C)OC(=O)NC(=N)c1ccc2[nH]c(-c3cccc(-c4ccccc4O)c3O)cc2c1 (stereo not drawn) | – | – | < 10 | 37 | 9 | 12 | 96 |
| N=C(N)c1ccc2[nH]c(-c3cccc(-c4cc(F)ccc4O)c3O)cc2c1 | – | < 1 | 83 (≈ 30 µg/mL) | 100 | 61 | 100 | 100 |
| CC(C)(C)ONC(=N)c1ccc2[nH]c(-c3cccc(-c4ccccc4O)c3O)cc2c1 | 60 | 38 | < 10 | 99 | 100 | 78 | 100 |
| CCONC(=N)c1ccc2[nH]c(-c3cccc(-c4ccccc4O)c3O)cc2c1 | 53 | 67 | 43 (≈ 16.7 µg/mL) | 100 | 50 | 70 | 100 |
| CCOC(=O)NC(=N)c1ccc2[nH]c(-c3cccc(-c4ccccc4O)c3O)cc2c1 | – | – | < 10 | 95 | 37 | 53 | 100 |
| N/C(=N/O)c1ccc2[nH]c(-c3cccc(-c4ccccc4O)c3O)cc2c1 | 39 | 15 | 380 (≈ 137 µg/mL) | 94 | 41 | 9 | 97 |
